Experimental data taken from ChEMBL document CHEMBL4330069, “Boosting the efficacy of anti-MRSA β-lactam antibiotics via an easily accessible, non-cytotoxic and orally bioavailable FtsZ inhibitor” (Eur J Med Chem, 2019).
In brackets after ≈: the same amount, converted by molar mass. Activity calls are given as the source filed them.

Tests used:
Staphylococcus aureus [1] = assay: Antibacterial activity against multidrug-resistant Staphylococcus aureus isolate 2728 by broth microdilution assay; format: functional
Procedure, shortened: (§1)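 Broth microdilution MIC per CLSI guidelines against clinical MRSA isolates, for β-lactams and test compound alone and in combination. Compounds were dissolved in DMSO. Growth was read by eye, in duplicate. FIC index = FIC(compound) + FIC(drug); synergy defined as FIC index ≤0.5.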

Staphylococcus aureus [2] = assay: Antibacterial activity against multidrug-resistant Staphylococcus aureus isolate 1136 by broth microdilution assay; format: functional; procedure, shortened: as §1
Staphylococcus aureus [3] = assay: Antibacterial activity against multidrug-resistant Staphylococcus aureus isolate 2224 by broth microdilution assay; format: functional; procedure, shortened: as §1
Staphylococcus aureus [4] = assay: Antibacterial activity against multidrug-resistant Staphylococcus aureus isolate 256 by broth microdilution assay; format: functional; procedure, shortened: as §1
Staphylococcus aureus [5] = assay: Antibacterial activity against multidrug-resistant Staphylococcus aureus isolate 2973 by broth microdilution assay; format: functional; procedure, shortened: as §1
Staphylococcus aureus [6] = assay: Antibacterial activity against multidrug-resistant Staphylococcus aureus isolate 757 by broth microdilution assay; format: functional; procedure, shortened: as §1
Staphylococcus aureus [7] = assay: Antibacterial activity against multidrug-resistant Staphylococcus aureus isolate 1402 by broth microdilution assay; format: functional; procedure, shortened: as §1
Staphylococcus aureus [8] = assay: Antibacterial activity against multidrug-resistant Staphylococcus aureus isolate 417 by broth microdilution assay; format: functional; procedure, shortened: as §1
Staphylococcus aureus [9] = assay: Antibacterial activity against multidrug-resistant Staphylococcus aureus isolate 3332 by broth microdilution assay; format: functional; procedure, shortened: as §1
Staphylococcus aureus [10] = assay: Antibacterial activity against multidrug-resistant Staphylococcus aureus isolate 2516 by broth microdilution assay; format: functional; procedure, shortened: as §1
Staphylococcus aureus [11] = assay: Antibacterial activity against multidrug-resistant Staphylococcus aureus isolate 3411 by broth microdilution assay; format: functional; procedure, shortened: as §1
Staphylococcus aureus [12] = assay: Antibacterial activity against multidrug-resistant Staphylococcus aureus isolate 3580 by broth microdilution assay; format: functional; procedure, shortened: as §1
Staphylococcus aureus [13] = assay: Antibacterial activity against multidrug-resistant Staphylococcus aureus isolate 2919 by broth microdilution assay; format: functional; procedure, shortened: as §1
Staphylococcus aureus [14] = assay: Antibacterial activity against multidrug-resistant Staphylococcus aureus isolate 2901 by broth microdilution assay; format: functional; procedure, shortened: as §1
Staphylococcus aureus [15] = assay: Antibacterial activity against multidrug-resistant Staphylococcus aureus isolate 774 by broth microdilution assay; format: functional; procedure, shortened: as §1
Staphylococcus aureus [16] = assay: Antibacterial activity against multidrug-resistant Staphylococcus aureus isolate 3267 by broth microdilution assay; format: functional; procedure, shortened: as §1
Staphylococcus aureus [17] = assay: Antibacterial activity against multidrug-resistant Staphylococcus aureus isolate 1717 by broth microdilution assay; format: functional; procedure, shortened: as §1
Staphylococcus aureus [18] = assay: Antibacterial activity against multidrug-resistant Staphylococcus aureus isolate 3589 by broth microdilution assay; format: functional; procedure, shortened: as §1
Staphylococcus aureus [19] = assay: Antibacterial activity against multidrug-resistant Staphylococcus aureus isolate 254 by broth microdilution assay; format: functional; procedure, shortened: as §1
Staphylococcus aureus [20] = assay: Antibacterial activity against multidrug-resistant Staphylococcus aureus isolate 1449 by broth microdilution assay; format: functional; procedure, shortened: as §1
Staphylococcus aureus [21] = assay: Antibacterial activity against multidrug-resistant Staphylococcus aureus isolate 85 by broth microdilution assay; format: functional; procedure, shortened: as §1
Staphylococcus aureus [22] = assay: Antibacterial activity against multidrug-resistant Staphylococcus aureus isolate 1749 by broth microdilution assay; format: functional; procedure, shortened: as §1
Staphylococcus aureus [23] = assay: Antibacterial activity against multidrug-resistant Staphylococcus aureus isolate 1344 by broth microdilution assay; format: functional; procedure, shortened: as §1
Staphylococcus aureus [24] = assay: Antibacterial activity against multidrug-resistant Staphylococcus aureus isolate 358 by broth microdilution assay; format: functional; procedure, shortened: as §1
Staphylococcus aureus [25] = assay: Antibacterial activity against multidrug-resistant Staphylococcus aureus isolate 200 by broth microdilution assay; format: functional; procedure, shortened: as §1
Staphylococcus aureus [26] = assay: Antibacterial activity against multidrug-resistant Staphylococcus aureus isolate 2490 by broth microdilution assay; format: functional; procedure, shortened: as §1
Staphylococcus aureus [27] = assay: Antibacterial activity against multidrug-resistant Staphylococcus aureus isolate 2895 by broth microdilution assay; format: functional; procedure, shortened: as §1
Staphylococcus aureus [28] = assay: Antibacterial activity against multidrug-resistant Staphylococcus aureus isolate 231 by broth microdilution assay; format: functional; procedure, shortened: as §1
Staphylococcus aureus [29] = assay: Synergistic bactericidal activity against Staphylococcus aureus ATCC BAA-41 at 1 to 16 times MIC in presence of methicillin up to 24 hrs by time kill assay; format: functional, organism-based
Procedure, shortened: (§2)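 Colony of strain grown 16 h in CA-MH broth at 37 °C with shaking, diluted 100-fold and grown to mid-log (OD595 0.8), then set at 5×10^5 CFU/mL. […] Sampled at 0, 2.5, 5, 7.5, 21, 24 h, diluted and plated on drug-free CA-MH agar, 24 h at 37 °C; triplicates.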

Staphylococcus aureus [30] = assay: Antibacterial activity against Staphylococcus aureus ATCC BAA-41 at […] after 24 hrs by time kill assay; format: functional, organism-based
Procedure, shortened: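 Time-kill assay. S. aureus BAA-41 was grown in CA-MH broth to mid-log phase (OD595 0.8), then diluted to 5×10^5 CFU/mL. […] Samples were taken at 0–24 h and plated on drug-free CA-MH agar for 24 h. Triplicates.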

[31] = target: T1, Cell division protein FtsZ (Staphylococcus aureus) (UniProt P0A031); assay: Inhibition of Staphylococcus aureus N-terminal 6His-tagged FtsZ polymerization expressed in Escherichia coli BL21 (DE3) assessed as thin strands at 100 uM in presence of GTP by TEM analysis
T1 sequence (whole entry): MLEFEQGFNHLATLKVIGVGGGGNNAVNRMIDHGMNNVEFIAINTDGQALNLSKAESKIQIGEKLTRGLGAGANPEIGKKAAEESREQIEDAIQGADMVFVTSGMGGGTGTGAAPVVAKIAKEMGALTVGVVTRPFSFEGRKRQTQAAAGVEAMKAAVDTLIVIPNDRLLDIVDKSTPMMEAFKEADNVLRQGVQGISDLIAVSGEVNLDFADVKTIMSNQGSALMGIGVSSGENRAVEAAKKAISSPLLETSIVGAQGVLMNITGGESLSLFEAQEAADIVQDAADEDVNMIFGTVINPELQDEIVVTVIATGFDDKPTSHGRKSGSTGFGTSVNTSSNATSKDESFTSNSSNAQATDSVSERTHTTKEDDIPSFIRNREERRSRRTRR
Procedure, shortened: (§3)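 Purified S. aureus FtsZ was incubated with GTP and compound at 0, 50 or 100 µM. Filaments were then imaged by transmission electron microscopy.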

[32] = target: T1, Cell division protein FtsZ (Staphylococcus aureus); assay: Inhibition of Staphylococcus aureus N-terminal 6His-tagged FtsZ polymerization expressed in Escherichia coli BL21 (DE3) assessed as single strands at 100 uM in presence of GTP by TEM analysis; procedure, shortened: as §3
[33] = target: T1, Cell division protein FtsZ (Staphylococcus aureus); assay: Inhibition of Staphylococcus aureus N-terminal 6His-tagged FtsZ polymerization expressed in Escherichia coli BL21 (DE3) at 100 uM relative to control
Procedure, shortened: (§4)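 Purified S. aureus FtsZ polymerization with GTP, followed as light scattering (absorbance 600 nm) over time. Compound was tested at 12.5–100 µM against a 1% DMSO vehicle, and inhibition was read at 500 s. Triplicate.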

[34] = target: T1, Cell division protein FtsZ (Staphylococcus aureus); assay: Inhibition of Staphylococcus aureus N-terminal 6His-tagged FtsZ polymerization expressed in Escherichia coli BL21 (DE3) assessed as reduction in filament formation in presence of GTP by TEM analysis; procedure, shortened: as §3
[35] = target: T1, Cell division protein FtsZ (Staphylococcus aureus); assay: Inhibition of Staphylococcus aureus N-terminal 6His-tagged FtsZ polymerization expressed in Escherichia coli BL21 (DE3) assessed as short strands at 100 uM in presence of GTP by TEM analysis; procedure, shortened: as §3
[36] = target: T1, Cell division protein FtsZ (Staphylococcus aureus); assay: Inhibition of Staphylococcus aureus N-terminal 6His-tagged FtsZ polymerization expressed in Escherichia coli BL21 (DE3) at 50 uM relative to control; procedure, shortened: as §4
[37] = target: T1, Cell division protein FtsZ (Staphylococcus aureus); assay: Inhibition of Staphylococcus aureus N-terminal 6His-tagged FtsZ GTPase expressed in Escherichia coli BL21 (DE3) at 100 uM
[38] = target: T1, Cell division protein FtsZ (Staphylococcus aureus); assay: Inhibition of Staphylococcus aureus N-terminal 6His-tagged FtsZ polymerization expressed in Escherichia coli BL21 (DE3) at 25 uM relative to control; procedure, shortened: as §4
[39] = target: T1, Cell division protein FtsZ (Staphylococcus aureus); assay: Inhibition of Staphylococcus aureus N-terminal 6His-tagged FtsZ polymerization expressed in Escherichia coli BL21 (DE3); procedure, shortened: as §4
[40] = target: T1, Cell division protein FtsZ (Staphylococcus aureus); assay: Inhibition of Staphylococcus aureus N-terminal 6His-tagged FtsZ polymerization expressed in Escherichia coli BL21 (DE3) assessed as reduced strands at 100 uM in presence of GTP by TEM analysis; procedure, shortened: as §3
Staphylococcus aureus [41] = assay: Synergistic antibacterial activity against Staphylococcus aureus ATCC BAA-41 at 1 to 16 times MIC in presence of methicillin after 21 hrs by time kill assay; format: functional, organism-based; procedure, shortened: as §2

Question: `Cc1onc(-c2ccccc2Cl)c1C(=O)N[C@@H]1C(=O)N2[C@@H]1SC(C)(C)[C@@H]2C(=O)O` [CLOXACILLIN] was tested. Which MIC (Staphylococcus aureus [1]) did it give?
Answer: 1 µg/mL (≈ 2.29 µM)

Question: And the MIC (Staphylococcus aureus [2])?
Answer: 8 µg/mL (≈ 18.4 µM)

Question: And the MIC (Staphylococcus aureus [3])?
Answer: 8 µg/mL (≈ 18.4 µM)

Question: And the MIC (Staphylococcus aureus [4])?
Answer: 8 µg/mL (≈ 18.4 µM)

Question: What about the MIC (Staphylococcus aureus [5]) of the same compound?
Answer: 16 µg/mL (≈ 36.7 µM)

Question: And the MIC (Staphylococcus aureus [6])?
Answer: 8 µg/mL (≈ 18.4 µM)

Question: And the MIC (Staphylococcus aureus [7])?
Answer: 2 µg/mL (≈ 4.59 µM)

Question: What about the MIC (Staphylococcus aureus [8]) of the same compound?
Answer: 64 µg/mL (≈ 147 µM)

Question: What about the MIC (Staphylococcus aureus [9]) of the same compound?
Answer: 8 µg/mL (≈ 18.4 µM)

Question: What about the MIC (Staphylococcus aureus [10]) of the same compound?
Answer: 16 µg/mL (≈ 36.7 µM)

Question: What about the MIC (Staphylococcus aureus [11]) of the same compound?
Answer: 32 µg/mL (≈ 73.4 µM)

Question: And the MIC (Staphylococcus aureus [12])?
Answer: 2 µg/mL (≈ 4.59 µM)

Question: What about the MIC (Staphylococcus aureus [13]) of the same compound?
Answer: 4 µg/mL (≈ 9.18 µM)

Question: What about the MIC (Staphylococcus aureus [14]) of the same compound?
Answer: 2 µg/mL (≈ 4.59 µM)

Question: What about the MIC (Staphylococcus aureus [15]) of the same compound?
Answer: 2 µg/mL (≈ 4.59 µM)

Question: What about the MIC (Staphylococcus aureus [16]) of the same compound?
Answer: 4 µg/mL (≈ 9.18 µM)

Question: And the MIC (Staphylococcus aureus [17])?
Answer: 0.5 µg/mL (≈ 1.15 µM)

Question: What about the MIC (Staphylococcus aureus [18]) of the same compound?
Answer: 32 µg/mL (≈ 73.4 µM)

Question: And the MIC (Staphylococcus aureus [19])?
Answer: 32 µg/mL (≈ 73.4 µM)

Question: What about the MIC (Staphylococcus aureus [20]) of the same compound?
Answer: 1 µg/mL (≈ 2.29 µM)

Question: What about the MIC (Staphylococcus aureus [21]) of the same compound?
Answer: 0.5 µg/mL (≈ 1.15 µM)

Question: And the MIC (Staphylococcus aureus [22])?
Answer: 0.5 µg/mL (≈ 1.15 µM)

Question: What about the MIC (Staphylococcus aureus [23]) of the same compound?
Answer: 16 µg/mL (≈ 36.7 µM)

Question: And the MIC (Staphylococcus aureus [24])?
Answer: 1 µg/mL (≈ 2.29 µM)

Question: And the MIC (Staphylococcus aureus [25])?
Answer: 1 µg/mL (≈ 2.29 µM)

Question: What about the MIC (Staphylococcus aureus [26]) of the same compound?
Answer: 2 µg/mL (≈ 4.59 µM)

Question: And the MIC (Staphylococcus aureus [27])?
Answer: 8 µg/mL (≈ 18.4 µM)

Question: What about the MIC (Staphylococcus aureus [28]) of the same compound?
Answer: 64 µg/mL (≈ 147 µM)

Question: `CCCCCCCCCNc1ccc(F)c(C(N)=O)c1F` was tested. Which Activity (Staphylococcus aureus [29]) did it give?
Answer: Active

Question: And the Activity (Staphylococcus aureus [30])?
Answer: inactive

Question: What about the inhibition [31] of the same compound?
Answer: Active

Question: And the inhibition [32]?
Answer: Active

Question: What about the inhibition [33] of the same compound?
Answer: 47%

Question: And the inhibition [34]?
Answer: Dose-dependent effect

Question: What about the inhibition [35] of the same compound?
Answer: Active

Question: And the inhibition [36]?
Answer: 39%

Question: What about the inhibition [37] of the same compound?
Answer: inactive

Question: What about the inhibition [38] of the same compound?
Answer: 34%

Question: What about the inhibition [39] of the same compound?
Answer: Dose-dependent effect

Question: And the inhibition [40]?
Answer: Active

Question: And the Activity (Staphylococcus aureus [41])?
Answer: Active
